Organism: Homo sapiens
Assay: Thermal stabilization of human telomeric G-quadruplex FAM-TTAGGGTTAGGGTTAGGGTTAGGG-TAMRA DNA assessed as change in melting temperature at 1:5 DNA:ligand ratio by FRET assay
Summary of the method: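 FRET melting of 200 nM dual-labelled quadruplex in 50 mM Tris-HCl with KCl (100 mM for htelo and hras-1, 10 mM for KRAS and hras-2). Ligand at r = 5 ([ligand]/[quadruplex]; hras-2 tabulated at r = 4). Samples held 5 min at 20 °C, then heated 1 °C/min to 95 °C. ΔTM is the TM with ligand minus TM without ligand (±0.5 K). For hras-1 both biphasic transitions are given.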

deltaTm: 35 K
Structure (SMILES): NCCOc1cc(C(=O)Nc2cc(OCCN)c3ccccc3n2)nc(C(=O)Nc2cc(OCCN)c3ccccc3n2)c1

Reference: ChEMBL document CHEMBL2346582, “Guanidino anthrathiophenediones as G-quadruplex binders: uptake, intracellular localization, and anti-Harvey-Ras gene activity in bladder cancer cells” (J Med Chem, 2013)
